Screening results as filed in PubChem BioAssay.
Hits are enriched below; roughly 4.1% of the tested compounds scored in any of these assays.
Cl transport mod = KCC2 (human) Cl- transport modulation; Q9H2X9; KCC2 cells, thallium flux FluoZin-2 fluorescence; B-score of Tl+ flux slope (higher = more flux/activation; lower = inhibition) at 10 µM; 2.2% of 190,000 active;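 active means thallium flux slope and its plate-corrected score both differing from the plate sample mean at a set confidence after two filtering rounds, in either direction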;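 further: slope of fluorescence scaled to starting intensity during 10 to 20 s after thallium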
KCNK9 block = blocks the human KCNK9 two-pore domain potassium channel; HEK293 KCNK9, FluxOR thallium flux fluorescence; stronger effect = lower value; B-score at 10 µM; 1.2% of 310,000 active;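 active means ratio B-score over 3 SD below the library mean, with starting fluorescence within 5 SD of its mean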;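 further: negative B-score means less thallium flux so channel inhibition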
Target sequence (Q9NPC2 whole entry, looked up, the tested form may be a part): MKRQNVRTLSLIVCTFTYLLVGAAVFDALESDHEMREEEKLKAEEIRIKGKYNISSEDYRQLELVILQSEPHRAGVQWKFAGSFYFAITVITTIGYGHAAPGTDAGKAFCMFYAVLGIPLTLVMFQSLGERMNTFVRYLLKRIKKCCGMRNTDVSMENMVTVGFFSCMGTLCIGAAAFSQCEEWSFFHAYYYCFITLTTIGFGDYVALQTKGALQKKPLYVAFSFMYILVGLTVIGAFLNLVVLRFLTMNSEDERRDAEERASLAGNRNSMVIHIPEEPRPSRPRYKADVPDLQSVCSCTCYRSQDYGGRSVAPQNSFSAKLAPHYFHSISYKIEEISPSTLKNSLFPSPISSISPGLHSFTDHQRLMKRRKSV
KCNK3 block = human KCNK3 channel inhibition, primary screen. O14649. CHO-KCNK3 thallium flux, FluxOR fluorescence; stronger effect = lower value. B-score at 10 µM. 0.84% of 340,000 active;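 active means B-score under library mean minus 4 SD, starting fluorescence ratio at most library mean plus 5 SD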;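 further: more negative B-score means stronger inhibition of thallium flux through KCNK3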
Target sequence (O14649 whole entry, looked up): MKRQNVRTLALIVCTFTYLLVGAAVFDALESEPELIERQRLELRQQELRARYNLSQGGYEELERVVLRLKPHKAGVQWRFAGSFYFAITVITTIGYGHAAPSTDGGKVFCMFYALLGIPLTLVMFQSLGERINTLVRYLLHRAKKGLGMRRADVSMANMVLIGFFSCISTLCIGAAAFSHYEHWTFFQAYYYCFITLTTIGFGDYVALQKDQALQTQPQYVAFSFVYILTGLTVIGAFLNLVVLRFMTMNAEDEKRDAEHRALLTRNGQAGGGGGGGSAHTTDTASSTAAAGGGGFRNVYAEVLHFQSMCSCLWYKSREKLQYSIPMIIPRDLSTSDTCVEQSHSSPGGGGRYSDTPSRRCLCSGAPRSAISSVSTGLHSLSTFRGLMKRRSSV
KCNQ1 pot = potentiators or activators of human KCNQ1 potassium channel; 0.35% of 310,000 active; CHO-K1 KCNQ1, thallium flux FluxOR fluorescence; stronger effect = higher value; P51787; B-score at 10 µM;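 active means fluorescence ratio B-score, a plate-corrected score, at least three library SD, with initial intensity B-score within 5 SD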
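Assay system: stable KCNQ1 CHO-K1 line; medium: assay buffer, equal DMSO in all wells; timing: 90 min dye loading and 20 min compound exposure, both at room temperature; technique: kinetic FluxOR thallium fluorescence, 10-s 1-Hz baseline, 110-s post-stimulus read; read-out basis: B score of baseline-normalized fluorescence ratio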
KCNQ1 block = human KCNQ1 channel inhibition; P51787; AID 2642; CHO-K1 KCNQ1, FluxOR thallium flux fluorescence; stronger effect = higher value; 1.3% of 310,000 active; B-score at 10 µM;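 active means compounds whose thallium flux B-score, printed positive for inhibition, exceeds three library SD while starting fluorescence stays within three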;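 further: channel opened by potassium depolarization with thallium stimulus after 20 min compound exposure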
hERG protect = shields human hERG channel from block by proarrhythmic agents | CHO-hERG, FluxOR thallium flux, dofetilide IC70 present | 0.51% of 310,000 active | activation (rescue from dofetilide block), less the hit threshold, % at 10 µM | Q12809;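 active means activation above the mean of controls blocked by dofetilide plus 5 SD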;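 further: thallium influx through hERG after potassium depolarization seen as dye fluorescence rise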
KCNK9 inh conf = human KCNK9 inhibitor confirmation | shares compounds with KCNK9 block | HEK293 KCNK9 cells, FluxOR thallium flux fluorescence | inhibition, % at 10 µM | 43% of 4,900 active | AID 492992;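 active means thallium signal inhibited by more than 5 SD of the compound-free buffer control wells, on both duplicate plates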
Kir21 sel = selectivity of KCNK9 modulators against mouse Kir2.1; inhibition, % at 10 µM; 4% of 4,900 active; shares compounds with KCNK9 block; Kir2.1 cells, FluxOR thallium flux fluorescence;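 active means thallium signal drop more than 5 SD beyond the mean of the no-compound control wells, seen in both duplicate plates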;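 further: signal is fluorescence rise after thallium addition divided by baseline fluorescence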
HEK293 Tl ctr = second check of KCNK9 modulator effects in non-induced HEK293 cells; shares compounds with KCNK9 block; FluxOR thallium flux; inhibition, % at 10 µM; 40% of 4,900 active; AID 492997;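 active means thallium signal drop beyond 5 SD of the untreated control mean, on both duplicate plates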
Each line names hits and unclear results; the compound was inactive in the other large screens (follow-up assays come after a bar, where shown).

COc1ccccc1OS(=O)(=O)c1ccc(NC(C)=O)cc1	none
c1ccc(Cc2nnc(Sc3ccccc3)c3ccccc23)cc1	KCNK9 block -8.53 (no result: Cl transport mod) | KCNK9 inh conf 46.0% | Kir21 sel inactive | HEK293 Tl ctr 37.0%
Cc1cc(/C=N/n2cnnc2)c(C)n1-c1ccc(Cl)cc1	none
O=C1CSC(=S)N1/N=C/c1ccc(O)c(O)c1O	none
Cc1ccc(CNC(=O)CSc2nc3ccsc3c(=O)n2NC(=O)c2ccccc2)cc1	none
COCCn1c(SCc2nnc(-c3ccccc3)o2)nc2sc3c(c2c1=O)CCC3	KCNK9 block -11.2 (no result: Cl transport mod) | KCNK9 inh conf 37.0% | Kir21 sel inactive | HEK293 Tl ctr 32.5%
COCCN1C(=O)N[C@H](c2cccc(C(F)(F)F)c2)C(C(=O)OC)=C1C	none (no result: KCNK3 block)
Cc1cccc(OCC(=O)Nc2ccc3c(c2)nc(CCN2CCN(c4ccccn4)CC2)n3C)c1	none (no result: Cl transport mod)
Cc1noc(C)c1C(=O)OC(C)C(=O)Nc1ccc(C(N)=O)cc1 (stereo not drawn)	none (no result: Cl transport mod, KCNK9 block, KCNQ1 pot, KCNQ1 block, hERG protect)
O=C(O)c1cncc(C#Cc2ccccc2)c1	none (no result: Cl transport mod)
Cc1cc(NC(=O)COC(=O)CCS(=O)(=O)c2cc(Cl)ccc2Cl)no1	none (no result: Cl transport mod)
Cc1ccc(NC(=O)/C=C/C(=O)O)c(NC(=O)c2ccccc2)c1	none (no result: Cl transport mod)
CCN(C(=S)Nc1ccc(Oc2ccccc2)cc1)c1ccccc1	none | KCNK9 inh conf inactive | Kir21 sel inactive | HEK293 Tl ctr inactive
CCC(CC)c1nnc(NC(=O)c2cc(-c3ccccc3)nc3ccccc23)s1	none
O=C(COC(=O)c1ccc(F)cc1F)NC(=O)Nc1ccc2c(c1)OCCO2	none (no result: Cl transport mod, KCNK9 block, KCNQ1 pot, KCNQ1 block, hERG protect)
C/C(=N\NC(=O)c1ccccc1OCc1ccc(F)cc1)c1ccccn1	none (no result: Cl transport mod, KCNK9 block, KCNQ1 pot, KCNQ1 block, hERG protect)
COc1ccc(C)cc1NC(=O)CSc1nnc(COc2ccccc2)n1Cc1ccco1	none
COc1ccccc1N1CCN(CC(=O)c2c[nH]c3ccccc23)CC1	none
Clc1cccc(C2CCN(Cc3nc(CC4CC4)no3)C2)c1 (stereo not drawn)	none | KCNK9 inh conf inactive | Kir21 sel inactive | HEK293 Tl ctr inactive
O=c1c2c(c(-c3ccccc3)nn1Cc1ccccc1)CCCC2	none (no result: Cl transport mod) | KCNK9 inh conf inactive | Kir21 sel inactive | HEK293 Tl ctr 27.5%
CN(Cc1cc(-c2ccccc2)on1)C(=O)c1cc(COc2c(F)cccc2F)on1	KCNK9 block -12.7 (no result: Cl transport mod) | KCNK9 inh conf 66.5% | Kir21 sel inactive | HEK293 Tl ctr 29.5%
COc1ccc(N2CCN(C(=O)CSc3ncnc4scc(-c5ccc(C)cc5)c34)CC2)cc1	none (no result: Cl transport mod) | KCNK9 inh conf inactive | Kir21 sel inactive | HEK293 Tl ctr inactive
Cc1ccccc1COC(=O)CNC(=O)c1sc2ccccc2c1Cl	none (no result: Cl transport mod) | KCNK9 inh conf inactive | Kir21 sel inactive | HEK293 Tl ctr inactive
CC(C)(Oc1ccc(Cl)cc1)C(=O)NC1CC1	none (no result: Cl transport mod)
Cc1ccc(S(=O)(=O)N2CCCCC2)cc1NC(=O)Cc1cccs1	none (no result: Cl transport mod, KCNK9 block, KCNQ1 pot, KCNQ1 block, hERG protect)
CCOc1ccc(NC(=O)C23CC4CC(C2)CC(c2ccccc2)(C4)C3)cc1	none | KCNK9 inh conf inactive | Kir21 sel inactive | HEK293 Tl ctr inactive
CC(C)CNC(=O)c1ccccc1NC(=O)CCSc1ccccc1	none
CCN(C(=O)CSc1ncccc1C(=O)Oc1cccc([N+](=O)[O-])c1)c1cccc(C)c1	KCNK9 block -19 | KCNK9 inh conf 52% | Kir21 sel inactive | HEK293 Tl ctr 28%
Cc1nn2c(NCc3ccccn3)cc(C(C)(C)C)nc2c1-c1ccccc1	none | KCNK9 inh conf inactive | Kir21 sel inactive | HEK293 Tl ctr inactive
O=C(O)Cn1c(=O)c(-c2ccccc2)nc2ccccc21	none (no result: Cl transport mod)
COc1ccc(C)cc1Nc1n[n+](-c2ccccc2)c(-c2c(Cl)cccc2Cl)s1	KCNK9 block -15.5, KCNQ1 block 11 (no result: Cl transport mod, KCNK3 block) | KCNK9 inh conf 64.5% | Kir21 sel 33.0% | HEK293 Tl ctr 36.5%
C=CCC(=O)N(CC)CC1CCCN(CCc2cccc(F)c2)C1 (stereo not drawn)	KCNK9 block -9.05 (no result: Cl transport mod) | KCNK9 inh conf inactive | Kir21 sel inactive | HEK293 Tl ctr inactive
CCCOc1ccc2ccccc2c1/C=C1\SC(=O)NC1=O	none (no result: Cl transport mod)
CC(=O)Nc1ccc(S(=O)(=O)NCC(=O)OCC(=O)N2CC(C)OC(C)C2)cc1 (stereo not drawn)	none (no result: Cl transport mod, KCNK9 block, KCNQ1 pot, KCNQ1 block, hERG protect)
O=C(NCc1ccccc1)C1C2C=CC3(CN(Cc4cccnc4)C(=O)C13)O2 (stereo not drawn)	none
CCOc1ccccc1-n1c(SCC(=O)Nc2nccs2)nnc1-c1ccoc1C	KCNK9 block -8.7 | KCNK9 inh conf 47.0% | Kir21 sel inactive | HEK293 Tl ctr 25.5%
CCCn1c(NC(=O)c2ccc(Cl)c(S(=O)(=O)N3CCCC3)c2)nc2ccccc21	KCNK9 block -8.9 | KCNK9 inh conf 40.0% | Kir21 sel inactive | HEK293 Tl ctr inactive
O=C(COC(=O)[C@@H]1CC(O)CN1S(=O)(=O)c1ccc2c(c1)OCCO2)Nc1cc(F)ccc1F (stereo partly drawn)	none (no result: Cl transport mod, KCNK9 block, KCNQ1 pot, KCNQ1 block, hERG protect)
COc1ccccc1C(=O)O/N=C(\N)c1ccccc1Cl	none
O=C(NCCn1cc(SCc2ccccc2)c2ccccc21)c1c(F)cccc1F	none
COc1ccc(C(C)(C)C)cc1NC(=O)CNc1cccc2ccccc12	none | KCNK9 inh conf inactive | Kir21 sel inactive | HEK293 Tl ctr inactive
CC1=C([N+](=O)[O-])C(c2cccc(Br)c2)C2=C(N1)c1ccccc1C2=O (stereo not drawn)	KCNK9 block -8.4, KCNQ1 block 10 | KCNK9 inh conf 54% | Kir21 sel inactive | HEK293 Tl ctr 38%
Cc1ccc(-c2nc(NCCN(C)C)c3ccccc3n2)cc1	none (no result: Cl transport mod)
CCOc1ccc(N(C(=O)c2snc(C(N)=O)c2N)C(C(=O)NC2CCCC2)c2ccncc2)cc1 (stereo not drawn)	none (no result: Cl transport mod)
C(=N\N(Cc1ccccc1)c1ccccc1)/c1cccnc1	KCNK9 block -12.3 | KCNK9 inh conf 53.5% | Kir21 sel inactive | HEK293 Tl ctr 26.0%
O=C1ON=C(c2ccccc2)/C1=C/c1ccccc1	none (no result: Cl transport mod)
Cc1ccc(-c2n[nH]c(=S)n2C)cc1	none (no result: Cl transport mod)
